# Screening data: PubChem BioAssay, Broad Institute
# This excerpt belongs to a sample that is enriched for hits.
# PGC1a acetyl up: compounds raising PGC1a acetylation signal, primary screen, PGC1a modulator project, cell-based, U2OS, AlphaScreen, signal-increasing mode. AID 651723, 2012. 350,000 tested, 0.21% active. activation, % at 15.6 µM. overnight;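 active = every replicate reaching activation of at least 50%, whatever the mean replicate activation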;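 also: hits raise the AlphaScreen acetylation signal above neutral controls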
#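 System: Flag-PGC1a/GCN5 U2OS cells | Quantity: 7000 cells/well | Times: Overnight compound treatment, 37 °C | Measured by: AlphaScreen proximity luminescence, anti-acetyl-lysine antibody | Dosing: One concentration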
# * = called active by the depositor.
SMILES,PGC1a acetyl up
COc1cc(-c2cnc3c(NC=O)cc(-c4ccc(C)cc4)cn23)cc(OC)c1OC,89*
O=C(NCc1cccnc1)c1ccc(NC(=O)c2cccc([N+](=O)[O-])c2)cc1,171*
CN(c1cc2c(c3c1ccn3C)C1CCC2C1)C1CCCCC1 (configuration not stated),-78
O=c1[nH]nc(-c2ccc(NCCCO)c([N+](=O)[O-])c2)c2ccccc12,-59
CC(C)CCCCCCCCCCCCC(=O)NCC(=O)NC1C(C)OC(Nc2ncnc3nc[nH]c23)C(O)C1O (configuration not stated),-71
C=C(C(=O)c1ccccc1)C(C(=C)C(=O)c1ccccc1)c1ccc(OC)cc1,160*
Cc1ccc(NC(=S)c2ccncc2)c(C)c1,164*
Nn1cnnc1N/N=C/c1ccc(Cl)c([N+](=O)[O-])c1,-53
O=C(/C=C/c1ccc(F)cc1)NNC(=O)CCN1CCN(Cc2ccccc2)CC1,-52
O=C1CN(C(=O)COC(=O)/C=C/c2ccco2)c2ccccc2N1,-40
CCOC(=O)c1c(CN2CCN(CC#N)CC2)n(C)c2cc(Br)c(OC)cc12,69*
CCC(=O)Nc1cccc(C(=O)/C=C/c2ccccc2)c1,-41
CCOCCCNC(=O)C1CCN(C(=O)Nc2ccc(C)cc2)CC1,-45
Cc1ccc(S(=O)(=O)N2CCN(C(=O)CSc3nc4ccccc4c(=O)[nH]3)CC2)c(C)c1,-44
COc1ccc(-c2nc3ccccc3c(=O)o2)cc1OC,-49
O=C(CSc1ccc(Cl)cc1)N/N=C/c1ccc([N+](=O)[O-])o1,92*
Cc1ccc(S(=O)(=O)N(C)C[C@@H]2Oc3cc(C#Cc4ccncc4)ccc3S(=O)(=O)N([C@H](C)CO)C[C@H]2C)cc1,-42
Cc1c(Cl)c([N+](=O)[O-])nn1CC(=O)NCc1cccnc1,-42
CC1CCCCC1NC(=O)C1CCN(C(=O)NC2CCCCC2)CC1 (configuration not stated),-51
Cn1c(CCN2CCCCC2)nc2cc(NS(=O)(=O)c3ccccc3)ccc21,64*
CNC[C@H]1Oc2ncc(C#CC3CCCCC3)cc2C(=O)N([C@H](C)CO)C[C@H]1C,-41
Cc1cccc(CC2CC(=O)N(C3CCCCC3)C2=O)c1 (configuration not stated),-46
OC(c1ccccc1)(C1CCCCC1)C(CN1CCOCC1)c1ccccc1 (configuration not stated),57*
CCOc1ccc(/C=C/C(=O)Oc2ccccc2)cc1,154*
Clc1ccc(Oc2cccc(/C=N/n3cnnc3)c2)cc1,-83
SMILES,PGC1a acetyl up
Cn1nnnc1SCC(=O)NCc1cccc(C(=O)O)c1,-41
COc1ccccc1CN1C[C@@H]2C[C@@H](c3cccc(C)n3)N3CCC[C@@]23C1=O,-43
O=C(COC(=O)c1ccccc1C(=O)c1ccc(Cl)c([N+](=O)[O-])c1)NC1CC1,94*
N#Cc1ccc(Oc2cccnc2)cc1C#N,53*
COC(=O)COc1c(/C=C\c2nc(O)c([N+](=O)[O-])c(=O)[nH]2)cccc1OC,-55
CCOC(=O)C(=CNc1ccc(C)cc1C)C(=O)OCC,-41
COC(=O)c1ccc2[nH]c3cccc(/C(=C/c4ccccc4)c4ccccc4)c3c2c1,61*
COc1ccc(C(=O)/C(=C\c2ccco2)N2C=CC=CC2=C(C#N)C#N)cc1,-71
COc1ccc(C(=O)C(CN2CCOCC2)c2ccccc2)cc1F (configuration not stated),-114
CCCCC(=O)Nc1ccc(NC(=O)c2cccs2)cn1,-49
Cc1cc(C)c2oc(C(=O)N(Cc3ccccc3)c3ccccn3)cc(=O)c2c1,-46
COc1ccc(N=C2SC(C(N)=O)CC(=O)N2Cc2ccc3c(c2)OCO3)cc1 (configuration not stated),-54
COc1cccc(N(CC(=O)NCc2cccnc2)S(C)(=O)=O)c1,89*
COC(=O)[C@]1(Cc2ccccc2)N=C(c2ccc(OCCCO)cc2)O[C@@H]1c1ccccc1,77*
COc1ccc(CC(CC(=O)O)C(=O)Nc2ccc(OC)cc2)cc1 (configuration not stated),50*
CC1=CCC2C(=O)N(c3cccc(C(=O)NCc4ccccc4)c3)C(=O)C2C1 (configuration not stated),-63
C=C1C(=O)O[C@H]2[C@@H]1CC/C(CO)=C\CC[C@@]1(C)O[C@@H]21,61*
C[C@@H]1CN([C@@H](C)CO)C(=O)c2cc(NC(=O)c3ccncc3)ccc2O[C@@H](C)CCCCO[C@@H]1CN(C)Cc1ccncc1,-46
CCCCN(C)Cc1c(C)[nH]c2ccccc2c1=O,-49
O=C(CCN1C(=O)/C(=C/c2ccccc2)SC1=S)NCCCN1CCOCC1,-56
COc1ccccc1C(=O)N1C(CC(=O)Nc2cc(Cl)ccc2C)C(=O)NC2CCCCC21 (configuration not stated),-44
Cc1ccc(S(=O)(=O)Nc2ccccc2C(=O)NCc2cccnc2)cc1,-91
CCOC(=O)C1(Cc2cccc(F)c2)CCN(Cc2c(C)nn(CC)c2C)CC1,-48
Cc1cc(NC(=O)CCS(=O)(=O)c2nc(-c3ccccc3)cc(C(F)(F)F)n2)no1,-90
NC(=O)c1sc2nc3c(c(-c4cccs4)c2c1N)CCCCC3,-44
SMILES,PGC1a acetyl up
O=C(Nc1c(Cl)ccc2nsnc12)c1ccc([N+](=O)[O-])o1,74*
COc1ccc2nc(N3CCCC(C(=O)NCCCN4CCN(C)CC4)C3)sc2c1 (configuration not stated),-70
Cc1ccc(-n2c(O)c(C=NC3CCS(=O)(=O)C3)c3ccccc3c2=O)c(C)c1 (configuration not stated),-57
C[C@@H]1CN([C@@H](C)CO)C(=O)c2c(c3ccccc3n2C)-c2ccccc2CO[C@@H]1CN(C)C(=O)[C@H](C)c1ccccc1,115*
CC1=C(C(N)=O)C(c2ccccc2)n2nc(-c3ccncc3)nc2N1 (configuration not stated),60*
CC1=Nc2ccccc2N=C(NC(=O)CN2CCN(c3ccccc3)CC2)C1c1ccccc1 (configuration not stated),-86
CCOC(=O)CSc1nnc(-c2ccc(OC)cc2)n1CC,100*
CC(C)(C)n1nnnc1CN(Cc1ccc(F)cc1)Cc1ccco1,92*
CCOc1ccccc1CNC(=O)c1cc2oc3ccccc3c2n1C,88*
CCNc1nc(Oc2ccc(C#N)cc2)cc(C(F)(F)F)n1,-42
Clc1ccccc1OCCCCN1CCCC1,-42
N#CCc1ccc(NC(=O)/C=C/c2ccc([N+](=O)[O-])o2)cc1,299*
CCOCCn1c(N2CCN(c3ccccc3)CC2)nc2c1c(=O)n(C)c(=O)n2C,54*
